Data on 24 compounds can be found in ChEMBL document CHEMBL1124413, “Quinazoline antifolate thymidylate synthase inhibitors: nitrogen, oxygen, sulfur, and chlorine substituents in the C2 position” (J Med Chem, 1989).

The structures appear in SMILES notation. Values after ≈ are worked out from the molar mass of the structure shown. Where only a bound is given, the exact number is not on record here.

What is called IC50 is the concentration that inhibits the measured activity by half. A low value points to higher potency. By solubility is commonly meant how much of the substance goes into solution per volume. High values mean much dissolved substance, low ones little dissolved substance. Broadly, the Ki is a dissociation constant, usually derived from enzyme kinetics or from competition with a known ligand. The low end stands for higher affinity, the high end for lower affinity.

One data set concerns L1210. Nature of the data set: Tested for inhibition of L1210 mouse leukemia cell growth in culture. The class given is functional, cell-based. The method, boiled down: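 L1210 mouse leukemia cells were grown in culture with the test agent. The result was expressed as IC50, the concentration that inhibits cell growth by 50%.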
The nature of data set [1]: Compound was tested for its solubility in 0.20 M aqueous NaH2PO4 initially at pH 7. The class given is ADME. To be noted: 0.20 M aqueous NaH2PO4, pH 7.
Data set [2] is described as follows: Compound was tested for its solubility in 0.01 M aqueous NaH2PO4 initially at pH 7. To be noted: 0.01 M aqueous NaH2PO4, pH 7. The class given is ADME. The method, boiled down:
(§1)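 Compound was dissolved to saturation in 0.01 M aqueous NaH2PO4 adjusted initially to pH 7. Solubility was reported as mg/mL, and the pH reached by the saturated solution was recorded.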

The nature of data set [3]: pH attained by the compound at saturation after dissolving in 0.01 M aqueous NaH2PO4 initially at pH 7. Type of data set: ADME. To be noted: buffer. Put shortly: as §1
Data set [4] in a line: pH attained by the compound at saturation after dissolving in 0.20 M aqueous NaH2PO4 initially at pH 7. The class given is ADME. To be noted: buffer.
The next data set has as its target T1, Dihydrofolate reductase (Homo sapiens, UniProt P00374).
T1 sequence (P00374 whole entry): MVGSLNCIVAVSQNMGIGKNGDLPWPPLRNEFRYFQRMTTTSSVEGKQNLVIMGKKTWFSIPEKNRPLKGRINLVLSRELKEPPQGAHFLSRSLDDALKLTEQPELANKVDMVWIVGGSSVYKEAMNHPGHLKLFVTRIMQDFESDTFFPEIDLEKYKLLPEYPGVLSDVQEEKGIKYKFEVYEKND
Nature of the data set: Effect against dihydrofolate reductase (DHFR).

`C#CCN(Cc1ccc2nc(NCCO)nc(O)c2c1)c1ccc(C(=O)NC(CCC(=O)O)C(=O)O)cc1` (stereo not drawn) had an IC50 in the data set with L1210 of 47 µM. On the same count and under the same terms, the result for `C#CCN(Cc1ccc2nc(S)nc(O)c2c1)c1ccc(C(=O)NC(CCC(=O)O)C(=O)O)cc1` (stereo not drawn) reads 60 µM. Still for that read-out and setting: the result for `C#CCN(Cc1ccc2nc(OCCO)nc(O)c2c1)c1ccc(C(=O)NC(CCC(=O)O)C(=O)O)cc1` (stereo not drawn) reads greater than 100 µM. The same measure, in the same setting: in the case of `C#CCN(Cc1ccc2nc(NCC(=O)O)nc(O)c2c1)c1ccc(C(=O)NC(CCC(=O)O)C(=O)O)cc1` (stereo not drawn) it was greater than 100 µM; in that of `C#CCN(Cc1ccc2nc(Oc3ccccc3)nc(O)c2c1)c1ccc(C(=O)NC(CCC(=O)O)C(=O)O)cc1` (stereo not drawn), greater than 100 µM.

Consider `C#CCN(Cc1ccc2nc(OC)nc(O)c2c1)c1ccc(C(=O)NC(CCC(=O)O)C(=O)O)cc1` (stereo not drawn), for which the values for the solubility in data set [1] and in data set [2] were 6600 µg/mL (≈ 13400 µM) and 1200 µg/mL (≈ 2440 µM), respectively. In addition, the pH in data set [3] is listed as 4.93; in data set [4], 5.67. In addition, in the data set on L1210, 1.9 µM corresponded to half-maximal inhibition (IC50). Consider `C#CCN(Cc1ccc2[nH]c(N)nc(=O)c2c1)c1ccc(C(=O)NC(CCC(=O)O)C(=O)O)cc1` (stereo not drawn), for which the figures for the solubility in data set [1] and in data set [2] were 60 µg/mL (≈ 126 µM) and 50 µg/mL (≈ 105 µM), respectively. Also, the values for the pH in data set [3] and in data set [4] were 5.76 and 6.78, respectively. Further, in the data set on L1210, half-maximal inhibition (IC50) required 3.4 µM. In the data set with L1210, `C#CCN(Cc1ccc2nc(N(C)C)nc(O)c2c1)c1ccc(C(=O)NC(CCC(=O)O)C(=O)O)cc1` (stereo not drawn) yielded a 50% inhibitory concentration (IC50) greater than 100 µM.

Take `CCN(Cc1ccc2nc(OC)nc(O)c2c1)c1ccc(C(=O)NC(CCC(=O)O)C(=O)O)cc1` (stereo not drawn): half-maximal inhibition in the data set with L1210 (IC50) required 12 µM.

The compound `C#CCN(Cc1ccc2nc(SC)nc(O)c2c1)c1ccc(C(=O)NC(CCC(=O)O)C(=O)O)cc1` (stereo not drawn) yielded an IC50 in the data set with L1210 of 13 µM. On the same count and under the same terms, the result for `C#CCN(Cc1ccc2nc(OCCOC)nc(O)c2c1)c1ccc(C(=O)NC(CCC(=O)O)C(=O)O)cc1` (stereo not drawn) reads 100 µM; that for `COc1nc(O)c2cc(CN(CCCO)c3ccc(C(=O)NC(CCC(=O)O)C(=O)O)cc3)ccc2n1` (stereo not drawn), 80 µM; that for `COc1nc(O)c2cc(CN(CCO)c3ccc(C(=O)NC(CCC(=O)O)C(=O)O)cc3)ccc2n1` (stereo not drawn), 7.3 µM. Regarding `COc1nc(O)c2cc(CNc3ccc(C(=O)NC(CCC(=O)O)C(=O)O)cc3)ccc2n1` (stereo not drawn), the Ki on Dihydrofolate reductase was roughly 0.6 µM. For the same compound, in the data set with L1210, the midpoint of inhibition, the IC50, lay at 6.4 µM.

In the data set with L1210, `C=CCN(Cc1ccc2nc(OC)nc(O)c2c1)c1ccc(C(=O)NC(CCC(=O)O)C(=O)O)cc1` (stereo not drawn) registered an IC50 of 16 µM.

For `C#CCN(Cc1ccc2nc(NCCN(C)C)nc(O)c2c1)c1ccc(C(=O)NC(CCC(=O)O)C(=O)O)cc1` (stereo not drawn), in the data set on L1210, the concentration for half-maximal inhibition (IC50) is greater than 100 µM. The same measure, in the same setting: the result for `C#CCN(Cc1ccc2nc(NCCN)nc(O)c2c1)c1ccc(C(=O)NC(CCC(=O)O)C(=O)O)cc1` (stereo not drawn) reads 97 µM. Same read-out and setting: the result for `COc1nc(O)c2cc(CN(C)c3ccc(C(=O)NC(CCC(=O)O)C(=O)O)cc3)ccc2n1` (stereo not drawn) reads 7 µM. Same read-out and setting: in the case of `C#CCN(Cc1ccc2nc(NCC)nc(O)c2c1)c1ccc(C(=O)NC(CCC(=O)O)C(=O)O)cc1` (stereo not drawn) it was greater than 100 µM; in that of `C#CCN(Cc1ccc2nc(OCC)nc(O)c2c1)c1ccc(C(=O)NC(CCC(=O)O)C(=O)O)cc1` (stereo not drawn), greater than 100 µM.

In turn, `COc1nc(O)c2cc(CN(CCF)c3ccc(C(=O)NC(CCC(=O)O)C(=O)O)cc3)ccc2n1` (stereo not drawn) displayed an IC50 in the data set with L1210 of 17 µM. In the data set on L1210, `C#CCN(Cc1ccc2nc(Cl)nc(O)c2c1)c1ccc(C(=O)NC(CCC(=O)O)C(=O)O)cc1` (stereo not drawn) had an IC50 of 67 µM. Same read-out and setting: in the case of `C#CCN(Cc1ccc2nc(NC)nc(O)c2c1)c1ccc(C(=O)NC(CCC(=O)O)C(=O)O)cc1` (stereo not drawn) it was 24 µM; in that of `C#CCN(Cc1ccc2nc(-n3ccnc3)nc(O)c2c1)c1ccc(C(=O)NC(CCC(=O)O)C(=O)O)cc1` (stereo not drawn), greater than 100 µM.
